# Screening results: PubChem BioAssay, several laboratories
# The sample as a whole holds a higher share of hits than the screen did.
# Lmaj promast: reduces viability of Leishmania major promastigotes | resazurin fluorescence viability | inhibition, % at 10 µM | 9% of 200,000 active | AID 1063; in the data active = inhibition above about 50%;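 also: promastigotes grown with compound for 44 hours at 28 °C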
# S1P4 ag: activates the human S1P4 receptor | O95977 | 0.35% of 220,000 active | S1P4-expressing cell line, agonist reporter assay | AID 1509 | activation, % at 4.98 µM; in the data active = activation above about 11%;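 also: 0% = DMSO vehicle and 100% = reference agonist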
# S1P4 antag: blocks the human S1P4 receptor; O95977; S1P4-expressing cells, antagonist mode, reporter read-out; inhibition, % at 4.98 µM; 0.26% of 220,000 active; AID 1510; in the data active = inhibition above about 29%;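 also: 0% = wells stimulated with agonist and 100% = vehicle wells without agonist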
# Mdm2 ligase inh: inhibitors of human Mdm2 E3 ubiquitin ligase | Q00987 | cell-based MDM2 ubiquitination luciferase reporter, 2 h; 0 = plate control, 100 = twice control, blank-subtracted | signal enhancement, % at 5 µM | 0.11% of 210,000 active | AID 1230;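 active = signal enhancement of 30% or more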;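 also: luminescence tracks abundance of the self-degrading MDM2-luciferase fusion protein; higher signal means inhibition of MDM2 E3 ligase activity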
#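 Assay system: stable mammalian line carrying autodegrading MDM2–luciferase fusion reporter; Input: 2000 cells in each well; Compound dosing: single-point 5 µM; Schedule: 2 h compound exposure at 37 °C; Signal: SteadyLite luciferase luminescence after 15 min room-temperature reagent incubation; Evaluation: % luminescence enhancement versus blank-corrected plate control mean; Benchmarks: plate controls and plate blanks.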
# S1P3 antagonist: antagonists of human S1P3 receptor; inhibition, % at 4.98 µM; 0.27% of 170,000 active; CHO S1P3 NFAT-BLA reporter, FRET fluorescence, antagonist mode; Q99500; AID 485;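 active = inhibition above the plate cutoff, the mean inhibition of test wells on that plate plus 3 SD, cut at about 28% in these data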;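 also: cells challenged with S1P at its EC80 of 0.8 µM; blue over green emission ratio from cleaved BLA substrate after 4 h stimulation; 0% = S1P-stimulated wells and 100% = unstimulated DMSO-only wells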
# Target sequence (Q99500 whole entry, looked up): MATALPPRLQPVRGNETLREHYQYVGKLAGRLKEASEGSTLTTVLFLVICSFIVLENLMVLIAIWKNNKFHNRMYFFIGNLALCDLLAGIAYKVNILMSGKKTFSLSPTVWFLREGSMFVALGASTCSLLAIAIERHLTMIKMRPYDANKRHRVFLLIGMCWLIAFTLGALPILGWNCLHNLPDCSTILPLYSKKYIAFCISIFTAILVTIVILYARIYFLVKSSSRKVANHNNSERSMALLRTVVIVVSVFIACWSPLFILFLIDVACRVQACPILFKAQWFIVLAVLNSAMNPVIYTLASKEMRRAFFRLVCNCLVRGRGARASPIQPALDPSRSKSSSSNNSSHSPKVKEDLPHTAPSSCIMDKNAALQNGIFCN
# * = called active by the depositor; · = no result shown.
SMILES,Lmaj promast,S1P4 ag,S1P4 antag,Mdm2 ligase inh,S1P3 antagonist
Cc1ccn2c(NC3CCCC3)c(-c3ccccn3)nc2c1,100.6*,-2.4,-3.4,-3.6,0.9
O=C(COC(=O)C1CC2C=CC1C2)NCc1ccccc1Cl (configuration not stated),-0.5,1.1,-0.3,-16.2,-25.3
COc1ccc(Br)cc1CNC(=O)Nc1cccs1,53.6*,-0.5,-3.0,-10.4,·
COc1ccc(C(C(=O)NC2CCCCC2)N(C(=O)CCCC(=O)Nc2ccccn2)c2ccc3c(c2)OCCO3)cc1 (configuration not stated),-7.4,1.8,1.9,-5.9,·
FC(F)(F)c1cnc(-c2cnc(-c3ccccn3)nc2)c(Cl)c1,0.9,-1.7,-6.7,-12.4,-6.1
Cc1ccc(S(=O)(=O)N(C(=O)c2ccncc2)c2ccc(OC(=O)c3ccncc3)cc2)c(C)c1,75.7*,-0.2,-14.7,-23.3,-1.7
COc1cc2c(cc1OC)CN(c1nc(CN3CCCCC3)nc3sc4c(c13)CCCC4)CC2,99.2*,-0.5,-0.3,6.5,-8.7
N#Cc1c(N2C(=O)Nc3ccccc3N2O)sc2c1CCCC2,-2.5,2.3,1.3,-11.4,-11.1
N#C/C(=C\c1cn(Cc2ccccc2C#N)c2ccccc12)C(=O)NCc1cccs1,-5.0,2.3,-8.8,-3.2,·
Cc1cc(N2CCN(C)CC2)n2cc(-c3ccc(F)cc3)nc2n1,-0.6,-1.6,-2.4,-6.6,·
Cc1nn(C)cc1C(C)Nc1nc2nonc2nc1N1CCCCC1 (configuration not stated),2.8,1.2,8.5,18.7,2.3
CCOc1ccccc1/C=N/NC(=O)c1cccc(S(=O)(=O)N(CC)CC)c1,-1.5,0.8,-10.7,2.1,-13.4
CCN(CC)C(=O)C1CCCN(c2ccc([N+](=O)[O-])cc2/C=N/NC(=O)c2ccc([N+](=O)[O-])cc2)C1 (configuration not stated),52.9*,-1.1,-4.2,7.7,·
O=C(OCC(=O)N1CCCC1)c1c2c(nc3ccccc13)CCCCC2,2.7,-0.4,-10.2,-19.7,-11.2
O=C(NCc1ccco1)C(c1ccco1)N(C(=O)Cn1nnc2ccccc21)c1ccc2c(c1)CCC2 (configuration not stated),91.2*,-0.5,6.7,·,-3.5
COc1ccccc1CN(Cc1cc2cc(C)ccc2[nH]c1=O)Cc1nnnn1CC1CCCO1 (configuration not stated),30.4,-2.2,-1.1,-2.5,1.1
O=c1[nH]c2cc3c(cc2cc1CN(Cc1nnnn1CC1CCCO1)C1CCCCC1)OCO3 (configuration not stated),-6.7,-0.2,6.9,-14.1,10.6
O=S(=O)(Nc1ccc(Cl)cc1)c1ccc(N2CCOCC2)c(NC(=S)NC2CC2)c1,-0.7,-1.3,8.9,-3.9,-9.7
Cc1ccc2nc(NC(=O)COC(=O)c3ccccn3)sc2c1,-7.8,-1.1,-7.3,-4.0,-4.6
Cc1sc(NC(=O)c2ccco2)c(CN2CCN(c3ccccn3)CC2)c1C,38.0,1.6,-11.1,-12.3,64.5*
COc1ccc(C(=O)N/N=C/c2ccc(OC)c(OS(=O)(=O)c3ccccc3)c2)cc1,91.4*,0.2,-4.6,-3.5,1.6
COc1ccccc1C1CC(c2ccc(Br)cc2)=NN1C(=O)c1cccnc1 (configuration not stated),51.1*,3.0,-2.1,-9.4,11.7
CC(C)c1ccc(-c2cc(C(=O)N3N=C(C(F)F)CC3(O)C(F)F)c3ccccc3n2)cc1 (configuration not stated),92.8*,-2.5,6.7,-4.8,·
CCOc1cc(S(=O)(=O)N(CC)CC)ccc1F,1.0,1.9,0.9,-16.4,·
CCOC(=O)c1c(C)[nH]c(C(=O)COC(=O)/C=C/c2ccc(O)c(OC)c2)c1C,99.0*,-0.5,0.2,-0.8,-4.0
SMILES,Lmaj promast,S1P4 ag,S1P4 antag,Mdm2 ligase inh,S1P3 antagonist
CCn1cc(C(=O)Nc2ccc(C(=O)N3CCCC3)cc2)c(=O)c2ccc(C)nc21,·,·,·,·,-3.8
COc1cccc(CC2(CO)CCCN(Cc3sc(N4CCCC4)nc3Cl)C2)c1 (configuration not stated),8.2,-0.2,12.3,-10.8,4.1
COc1ccc2nc(/N=C(\N)NC(=O)C(C)(C)C)nc(C)c2c1,50.8*,-0.9,-13.3,-21.1,·
CCOC(=O)c1ccc(NC(=O)Cn2nnc(-c3ccccc3F)n2)cc1,60.9*,10.8,-12.1,1.1,-12.4
Cc1cccc2nc(COc3ccc(Cl)c4cccnc34)cn12,5.4,-1.0,5.3,-7.7,17.1
Cc1cc(C)c(OCCCCN2CCC(C)CC2)c(Br)c1,97.9*,-0.6,8.3,-15.2,0.8
O=C(NCCCn1ccnc1)/C(=C\c1cccs1)NC(=O)c1ccco1,55.9*,0.9,-26.6,-5.9,0.7
CC(=O)Nc1ccc(OCC(O)Cn2c3ccccc3c3ccccc32)c(C)c1 (configuration not stated),75.2*,-1.2,1.7,-21.8,·
CCOc1ccc(NS(=O)(=O)c2cc(OC)ccc2OC)cc1,3.0,-1.0,14.1,-11.6,·
CCOC(=O)CC(=O)CSc1[nH]c(=O)cc(C)c1C#N,-2.7,0.5,-4.2,1.3,·
CCOCCOCN(C#N)c1nc(OC)nc(N(C)C)n1,-7.2,-1.0,-3.9,-13.8,·
COc1cccc(NC(=S)NNC(=O)C(C)n2nc(C)c([N+](=O)[O-])c2C)c1 (configuration not stated),-8.0,0.8,6.0,-11.7,·
CCCCCCC1(C)NC(=S)N(c2ccccc2)N1 (configuration not stated),50.8*,-0.2,13.8,8.7,15.1
Cc1ccc(N2CCN(c3ccc(C)cc3)C2c2ccncc2)cc1,92.2*,1.0,-1.6,0.0,-4.7
